According to ChEMBL document CHEMBL1132383, “Cardioselective antiischemic ATP-sensitive potassium channel (K(ATP)) openers. 6. Effect of modifications at C6 of benzopyranyl cyanoguanidines” (J Med Chem, 1999):

Experiments:
Type in all cases: functional
[1] = species on record: Rattus norvegicus; assay: Antiischemic potency by measurement of increase in time to contracture in globally ischemic isolated perfused rat hearts
How it was run: (§1)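 Isolated rat hearts, perfused and then subjected to global ischemia. Activity is read as the lengthening of time to onset of ischemic contracture. Compounds were first tested at 10 μM. EC25 for increasing time to contracture was then determined.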

[2] = species on record: Rattus norvegicus; assay: Antiischemic potency by measurement of increase in time to contracture in globally ischemic isolated perfused rat hearts.; how it was run: as §1
[3] = species on record: Rattus norvegicus; assay: In vitro relaxation of rat aorta precontracted with methoxamine.
How it was run: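 Rat aortic rings precontracted with methoxamine. IC50 is the concentration giving relaxation, reported as the mean of n = 4 or more.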

[4] = Ratio of Antiischemic potency to vasorelaxant potency.
How it was run: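 Selectivity is calculated as the EC25 for lengthening time to contracture in globally ischemic isolated rat hearts divided by the IC50 for relaxing methoxamine-contracted rat aorta.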

[5] = species on record: Rattus norvegicus; assay: Antiischemic potency by measurement of increase in time to contracture in globally ischemic isolated perfused rat hearts at 1 uM.
How it was run: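 Isolated perfused rat hearts under global ischemia, compound present at 1 μM. Cardioprotection is read as the increase in time to onset of ischemic contracture.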

Structure (SMILES) | EC25 [1] | EC25 [2] | IC50 [3] | Ratio [4] | Activity [5]
CC1(C)Oc2ccc(S(=O)(=O)N3CCCCCC3)cc2[C@@H](/N=C(\NC#N)Nc2ccc(Cl)cc2)[C@@H]1O | 600 nM | – | – | – | –
CC1(C)Oc2ccc(S(=O)(=O)N3CCCC3)cc2[C@@H](/N=C(\NC#N)Nc2ccc(Cl)cc2)[C@@H]1O | – | 330 nM | – | – | –
CC(C)N(C(C)C)S(=O)(=O)c1ccc2c(c1)[C@@H](/N=C(\NC#N)Nc1ccc(Cl)cc1)[C@H](O)C(C)(C)O2 | 240 nM | – | – | – | –
CC1(C)Oc2ccc(S(=O)(=O)N3CCOCC3)cc2[C@@H](/N=C(\NC#N)Nc2ccc(Cl)cc2)[C@@H]1O | 1000 nM | – | 3100 nM | 0.32 | –
CC(C)(C)C(=O)c1ccc2c(c1)[C@@H](/N=C(\NC#N)Nc1ccc(Cl)cc1)[C@H](O)C(C)(C)O2 | 1800 nM | – | 5400 nM | 0.33 | –
CC(C)CN(C)S(=O)(=O)c1ccc2c(c1)[C@@H](/N=C(\NC#N)Nc1ccc(Cl)cc1)[C@H](O)C(C)(C)O2 | 250 nM | – | – | – | –
CC1(C)Oc2ccc(C(=O)c3ccccc3)cc2[C@@H](/N=C(\NC#N)Nc2ccc(Cl)cc2)[C@@H]1O | 900 nM | – | 7100 nM | 0.13 | –
CC1(C)Oc2ccc(C#N)cc2[C@@H](/N=C(\NC#N)Nc2ccc(Cl)cc2)[C@@H]1O | 2500 nM | – | – | 1.4 | –
CCN(CC)S(=O)(=O)c1ccc2c(c1)[C@@H](/N=C(\NC#N)Nc1ccc(Cl)cc1)[C@H](O)C(C)(C)O2 | 300 nM | – | 1100 nM | 0.27 | –
CC1(C)Oc2ccc(Cc3ccccc3)cc2[C@@H](/N=C(\NC#N)Nc2ccc(Cl)cc2)[C@@H]1O | 11100 nM | – | 10000 nM | 1.1 | –
CCN(CC(F)(F)F)S(=O)(=O)c1ccc2c(c1)[C@@H](/N=C(\NC#N)Nc1ccc(Cl)cc1)[C@H](O)C(C)(C)O2 | 260 nM | – | – | – | –
CC1(C)Oc2ccc(S(=O)(=O)Nc3ccccc3)cc2[C@@H](/N=C(\NC#N)Nc2ccc(Cl)cc2)[C@@H]1O | 1900 nM | – | 3300 nM | 0.6 | –
CC1(C)Oc2ccc(C(=O)Cc3ccccc3)cc2[C@@H](/N=C(\NC#N)Nc2ccc(Cl)cc2)[C@@H]1O | 400 nM | – | 6800 nM | 0.06 | –
CC1(C)Oc2ccc(S(=O)(=O)N3CCCCC3)cc2[C@@H](/N=C(\NC#N)Nc2ccc(Cl)cc2)[C@@H]1O | 270 nM | – | 1900 nM | 0.14 | –
C=C(c1ccccc1)c1ccc2c(c1)[C@@H](/N=C(\NC#N)Nc1ccc(Cl)cc1)[C@H](O)C(C)(C)O2 | – | – | 10700 nM | – | 3%
CC1(C)Oc2ccc(S(=O)(=O)N3CCC(Cc4ccccc4)CC3)cc2[C@@H](/N=C(\NC#N)Nc2ccc(Cl)cc2)[C@@H]1O | 940 nM | – | > 30000 nM | – | –
CC1(C)Oc2ccc(C#N)cc2[C@@H](N2CCCC2=O)[C@@H]1O [CROMAKALIM] | 8900 nM | – | – | 278 | –
CC1(C)Oc2ccc(S(N)(=O)=O)cc2[C@@H](/N=C(\NC#N)Nc2ccc(Cl)cc2)[C@@H]1O | >10000 nM | – | 41300 nM | – | –
CC1(C)Oc2ccc(S(=O)(=O)c3ccccc3)cc2[C@@H](/N=C(\NC#N)Nc2ccc(Cl)cc2)[C@@H]1O | 800 nM | – | 500 nM | 1.6 | –
CC1(C)Oc2ccc(C#N)cc2[C@H](N(Cc2ncc[nH]2)c2ccc(Cl)cc2)[C@H]1O [BMS-191095] | 1400 nM | – | > 30000 nM | < 0.05 | –
CC1CCN(S(=O)(=O)c2ccc3c(c2)[C@@H](/N=C(\NC#N)Nc2ccc(Cl)cc2)[C@H](O)C(C)(C)O3)CC1 | 650 nM | – | – | – | –
COP(=O)(c1ccccc1)c1ccc2c(c1)[C@@H](/N=C(\NC#N)Nc1ccc(Cl)cc1)[C@H](O)C(C)(C)O2 (some centres undefined) | 2400 nM | – | 44100 nM | 0.05 | –
C[C@@H]1CCC[C@H](C)N1S(=O)(=O)c1ccc2c(c1)[C@@H](/N=C(\NC#N)Nc1ccc(Cl)cc1)[C@H](O)C(C)(C)O2 | 340 nM | – | 500 nM | 0.68 | –
CC(C)CN(CC(C)C)S(=O)(=O)c1ccc2c(c1)[C@@H](/N=C(\NC#N)Nc1ccc(Cl)cc1)[C@H](O)C(C)(C)O2 | 40 nM | – | 9400 nM | 0.004 | –
CC1CC(C)CN(S(=O)(=O)c2ccc3c(c2)[C@@H](/N=C(\NC#N)Nc2ccc(Cl)cc2)[C@H](O)C(C)(C)O3)C1 (some centres undefined) | 230 nM | – | 32100 nM | 0.007 | –
CC1(C)Oc2ccc(C(=O)Nc3ccccc3)cc2[C@@H](/N=C(\NC#N)Nc2ccc(Cl)cc2)[C@@H]1O | >10000 nM | – | > 100000 nM | – | –
CC1(C)Oc2ccc(S(=O)(=O)N3CCCC(Cc4ccccc4)C3)cc2[C@@H](/N=C(\NC#N)Nc2ccc(Cl)cc2)[C@@H]1O (some centres undefined) | 1100 nM | – | – | – | –
CC1(C)Oc2ccc(S(=O)(=O)NC3CCCCC3)cc2[C@@H](/N=C(\NC#N)Nc2ccc(Cl)cc2)[C@@H]1O | 2200 nM | – | 11700 nM | 0.19 | –
